Experimental data: ChEMBL document CHEMBL1240409, “Design, synthesis and evaluation of (E)-alpha-benzylthio chalcones as novel inhibitors of BCR-ABL kinase” (Bioorg Med Chem, 2010)

Columns and labels:
K562 = assay: Growth inhibition of human K562 cells expressing p210Bcr/Abl after 96 hrs by trypan blue exclusion assay; type: functional, cell-based; settings: K562, 96 h
Summary of the method: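 K562 cells were kept in RPMI with 10% FBS and penicillin–streptomycin at 37 °C under 5% CO2. Cells were seeded at 1 × 10^5 cells/mL with a range of compound concentrations, using DMSO as the negative control. After 96 h, viability was counted by Trypan blue exclusion and expressed as percent of DMSO control to derive GI50.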

DU-145 = assay: Growth inhibition of human DU145 cells after 96 hrs by trypan blue exclusion assay; type: functional; settings: DU-145, 96 h

| GI50 (K562) [µM] | GI50 (DU-145) [µM] | SMILES |
| --- | --- | --- |
| 1 | 1 | O=C(/C(=C\c1ccc(Br)cc1)SCc1ccc(Cl)cc1)c1ccc(Cl)cc1 |
| > 100 | 50 | CSc1ccc(/C=C(\C(=O)c2ccc(Br)cc2)S(=O)(=O)Cc2ccc(F)cc2)cc1 |
| 25 | 25 | O=C(/C(=C\c1ccccc1F)S(=O)(=O)c1ccc(Br)cc1)c1ccc(Cl)cc1 |
| 1 | 9 | O=C(/C(=C\c1ccc(Br)cc1)SCc1ccc(F)cc1)c1ccc(Cl)cc1 |
| 10 | 10 | O=C(/C(=C\c1ccc(O)cc1)S(=O)(=O)Cc1ccc(F)cc1)c1ccc(Br)cc1 |
| > 100 | 50 | Cc1ccsc1/C=C(/SCc1ccc(F)cc1)C(=O)c1ccc(Br)cc1 |
| 1 | 1 | COc1ccc(/C=C(\C(=O)c2ccc(Br)cc2)S(=O)(=O)c2ccc(C)cc2)cc1 |
| 1 | 10 | COc1ccc(/C=C(\C(=O)c2ccc(Br)cc2)S(=O)(=O)c2ccc(Br)cc2)c(F)c1 |
| 50 | > 100 | CN(C)c1ccc(/C=C(\C(=O)c2ccc(Cl)cc2)S(=O)(=O)c2ccc(Br)cc2)cc1 |
| 1 | 1 | COc1ccc(/C=C(/SCc2ccc(F)cc2)C(=O)c2ccc(Br)cc2)cc1O |
| 1 | 10 | COc1ccc(/C=C(/SCc2ccc(Cl)cc2)C(=O)c2ccc(Br)cc2)cc1 |
| 1 | 10 | O=C(/C(=C\c1ccc([N+](=O)[O-])c(O)c1)SCc1ccc(Br)cc1)c1ccc(Br)cc1 |
| 2.5 | 1 | O=C(/C(=C\c1ccc(Br)cc1)Sc1ccc(Br)cc1)c1ccc(Br)cc1 |
| 1 | 1 | COc1ccccc1/C=C(\C(=O)c1ccc(Br)cc1)S(=O)(=O)c1ccc(C)cc1 |
| 10 | 25 | O=C(/C(=C\c1ccc(O)cc1)SCc1ccc(F)cc1)c1ccc(Cl)cc1 |
| > 100 | > 100 | Cc1ccc(S(=O)(=O)/C(=C/c2ccc(N(C)C)cc2)C(=O)c2ccc(Cl)cc2)cc1 |
| 6 | 6 | COc1ccc(S(=O)(=O)/C(=C/c2ccc(Br)cc2)C(=O)c2ccc(Br)cc2)cc1 |
| 1 | 1 | Cc1ccc(C)c(/C=C(\C(=O)c2ccc(Br)cc2)S(=O)(=O)Cc2ccc(F)cc2)c1 |
| 1 | 10 | O=C(/C(=C\c1ccc(Cl)cc1)SCc1ccc(Cl)cc1)c1ccc(Br)cc1 |
| 10 | 25 | O=C(/C(=C\c1ccc(F)c([N+](=O)[O-])c1)S(=O)(=O)c1ccc(Br)cc1)c1ccc(Br)cc1 |
| 1 | 1 | O=C(/C(=C\c1ccc(F)cc1F)Sc1ccc(Br)cc1)c1ccc(Br)cc1 |
| 1 | 7.5 | O=C(/C(=C\c1ccc(F)cc1F)S(=O)(=O)c1ccc(Br)cc1)c1ccc(Br)cc1 |
| > 100 | 50 | Cc1ccc(S(=O)(=O)/C(=C/c2ccc(N(C)C)cc2)C(=O)c2ccc(Br)cc2)cc1 |
| 1 | 10 | O=C(/C(=C\c1ccc(O)c([N+](=O)[O-])c1)S(=O)(=O)Cc1ccc(Br)cc1)c1ccc(Br)cc1 |
| 50 | > 100 | Cc1ccc(S/C(=C/c2ccc(N(C)C)cc2)C(=O)c2ccc(Br)cc2)cc1 |
| 10 | 10 | COc1ccccc1/C=C(\C(=O)c1ccc([N+](=O)[O-])cc1)S(=O)(=O)Cc1ccc(Cl)cc1 |
| > 100 | 25 | Cc1ccc(CS(=O)(=O)/C(=C/c2c[nH]c3ccccc23)C(=O)c2ccc(Cl)cc2)cc1 |
| 1 | 25 | CSc1ccc(/C=C(/SCc2ccc(Cl)cc2)C(=O)c2ccc(Cl)cc2)cc1 |
| 25 | 25 | COc1ccccc1/C=C(\C(=O)c1ccc(Br)cc1)S(=O)(=O)Cc1ccc(F)cc1 |
| 1 | 50 | CSc1ccc(/C=C(/Sc2ccc(C)cc2)C(=O)c2ccc(Br)cc2)cc1 |

Further lines, the compound ahead of its results:

| SMILES | GI50 (K562) [µM] | GI50 (DU-145) [µM] |
| --- | --- | --- |
| Cc1ccc(CS/C(=C/c2ccccc2F)C(=O)c2ccc(Cl)cc2)cc1 | 1 | 10 |
| O=C(/C(=C\c1ccc(O)cc1O)Sc1ccccc1Br)c1ccc(Cl)cc1 | 50 | 50 |
| O=C(/C(=C\c1ccc(Br)cc1)Sc1ccccc1Br)c1ccc(Br)cc1 | 8 | 1 |
| Cc1ccc(S(=O)(=O)/C(=C/c2ccc(O)c([N+](=O)[O-])c2)C(=O)c2ccc(Cl)cc2)cc1 | 25 | 25 |
| Cc1ccc(CS/C(=C/c2ccc(F)c(C)c2)C(=O)c2ccc(Cl)cc2)cc1 | 10 | 25 |
| Cc1ccsc1/C=C(/SCc1ccc(Cl)c(Cl)c1)C(=O)c1ccc(Cl)cc1 | 50 | 50 |
| O=C(/C(=C/c1ccc(Cl)cc1)Cc1c[nH]c2ccccc12)c1ccc(Cl)cc1Cl | 10 | 10 |
| Cc1ccc(CS/C(=C/c2ccc(N(C)C)cc2)C(=O)c2ccc(Cl)cc2)cc1 | 15 | > 100 |
| COc1ccccc1/C=C(/SCc1ccc(Cl)cc1)C(=O)c1ccc([N+](=O)[O-])cc1 | 1 | 10 |
| COc1ccccc1/C=C(/SCc1ccc(Cl)cc1)C(=O)c1ccc(Cl)cc1 | 1 | 1 |
| O=C(/C(=C\c1ccccc1OCc1ccccc1)SCc1ccc(F)cc1)c1ccc(Cl)cc1 | 1 | 1 |
| O=C(/C(=C\c1c(O)cc(O)cc1O)S(=O)(=O)c1ccccc1Br)c1ccc(Cl)cc1 | 50 | 50 |
| Cc1ccc(/C=C(/SCc2ccc(F)cc2)C(=O)c2ccc(Cl)cc2)s1 | > 100 | > 100 |
| CCOc1ccc(/C=C(\C(=O)c2ccc(Cl)cc2)S(=O)(=O)c2ccc(C)cc2)cc1OC | 1 | 1 |
| Cc1ccc(S(=O)(=O)/C(=C/c2ccc(C)s2)C(=O)c2ccc(Br)cc2)cc1 | 50 | 25 |
| Cc1ccc(S(=O)(=O)/C(=C/c2ccc(Oc3ccccc3)cc2)C(=O)c2ccc(Cl)cc2)cc1 | 1 | 1 |
| O=C(O)c1ccc(C(=O)/C(=C\c2ccc(Br)c([N+](=O)[O-])c2)SCc2ccccc2Cl)cc1 | 1 | 1 |
| Cc1ccc(S/C(=C/c2ccc(Oc3ccccc3)cc2)C(=O)c2ccc(Cl)cc2)cc1 | 10 | 10 |
| CN(C)c1ccc(/C=C(/SCc2ccc(Cl)cc2)C(=O)c2ccc([N+](=O)[O-])cc2)cc1 | 50 | > 100 |
| Cc1ccsc1/C=C(/SCc1ccccc1F)C(=O)c1ccc(Cl)cc1 | 50 | 50 |
| Cc1ccc(S/C(=C/c2ccc(Cl)c(Cl)c2)C(=O)c2ccc(Br)cc2)cc1 | 50 | 50 |
| Cc1ccc(S/C(=C/c2ccc(Cl)cc2)C(=O)c2ccc(Cl)cc2)cc1 | 1 | 10 |

| SMILES | GI50 (K562) [µM] | GI50 (DU-145) [µM] |
| --- | --- | --- |
| COc1cc(OC)c(C=C(C(=O)c2ccc(Cl)cc2)S(=O)(=O)Cc2ccccc2Cl)c(OC)c1 | 25 | > 100 |
| Cc1ccc(CS/C(=C/c2ccc(F)cc2C(F)(F)F)C(=O)c2ccc(Cl)cc2)cc1 | 50 | 50 |
| CC(=O)Nc1ccc(/C=C(/SCc2ccc(F)cc2)C(=O)c2ccc(C(=O)O)cc2)cc1[N+](=O)[O-] | 1 | 10 |
| O=C(/C(=C\c1c[nH]c2ccccc12)SCc1ccc(F)cc1)c1ccc(Cl)cc1 | 1 | 1 |
| O=C(/C(=C\c1ccc(O)c([N+](=O)[O-])c1)S(=O)(=O)c1ccc(I)cc1)c1ccc(I)cc1 | 25 | 25 |
| COc1ccccc1/C=C(/SCc1ccc(Cl)c(Cl)c1)C(=O)c1ccc(Cl)cc1 | 10 | 10 |
| CCOc1ccc(/C=C(/SCc2ccc(C)cc2)C(=O)c2ccc(Cl)cc2)cc1OC | 25 | 25 |
| Cc1ccc(S/C(=C/c2c[nH]c3ccc(Br)cc23)C(=O)c2ccc(Br)cc2)cc1 | 10 | 1 |
| O=C(/C(=C\c1ccc(OCc2ccccc2)cc1)SCc1cccc(Cl)c1)c1ccc(Br)cc1 | 1 | 1 |
| O=C(/C(=C\c1ccc(O)c([N+](=O)[O-])c1)Sc1ccccc1Br)c1ccc(Cl)cc1 | 10 | 25 |
| COc1cc(C(=O)/C(=C\c2ccc([N+](=O)[O-])c(O)c2)SCc2ccc(Br)cc2)cc(OC)c1OC | 1 | 1 |
| O=C(O)c1cc(/C=C(\C(=O)c2c(F)c(F)c(F)c(F)c2F)S(=O)(=O)c2ccc(Br)cc2)ccc1O | > 100 | > 100 |
| Nc1c(Br)cc(Br)cc1/C=C(/Sc1ccc(Br)cc1)C(=O)c1ccc(Br)cc1 | > 100 | > 100 |
| Cc1ccc(CS/C(=C/c2cc(Cl)cc(Cl)c2)C(=O)c2ccc(Cl)cc2)cc1 | 10 | 10 |
| O=C(/C(=C\c1ccc(O)c([N+](=O)[O-])c1)SCc1ccc(Br)cc1)c1ccc([N+](=O)[O-])cc1 | 10 | 10 |
| O=C(/C(=C\c1ccc(O)cc1O)SCc1ccc(Cl)cc1)c1ccc(Cl)cc1 | 50 | 50 |
| Nc1c(Br)cc(Br)cc1/C=C(\C(=O)c1ccc(Br)cc1)S(=O)(=O)c1ccc(Br)cc1 | 25 | 25 |
| COc1ccccc1/C=C(/Sc1ccc(C)cc1)C(=O)c1ccc(Cl)cc1 | 10 | 25 |
| Cc1ccc(S/C(=C/c2c(O)cc(O)cc2O)C(=O)c2ccc(Br)cc2)cc1 | 50 | > 100 |
| O=C(/C(=C\c1ccc(O)c([N+](=O)[O-])c1)Sc1ccccc1Br)c1ccc(Br)cc1 | 10 | 10 |
| Cc1ccc(CS/C(=C/c2c[nH]c3ccc(Br)cc23)C(=O)c2ccc(Cl)cc2)cc1 | 1 | 1 |
| COc1ccccc1/C=C(\C(=O)c1ccc(Cl)cc1)S(=O)(=O)Cc1ccc(Cl)c(Cl)c1 | 1 | 1 |
